Active and inactive are the calls of the source. The calls are words filed in the database; no cut-off is given here.
What was measured:
[1] = Selectivity index, ratio of CC50 for African monkey Vero cells to EC50 for Zika virus infected in African green monkey Vero cells; assay type: toxicity; conditions: read-out: Ratio CC50/EC50
How it was run: (§1)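 SI = CC50 in Vero cells divided by EC50 against the matching virus in Vero cells. Both values come from three independent experiments.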

[2] = Selectivity index, ratio of CC50 for African monkey Vero cells to EC50 for Chikungunya virus infected in African green monkey Vero cells; assay type: toxicity; conditions: read-out: Ratio CC50/EC50; how it was run: as §1
Zika virus [3] = assay: Antiviral activity against Zika virus infected in African green monkey Vero cells assessed as reduction in viral replication treated with compound at 1 hr post-viral infection; assay type: functional, organism-based
How it was run: (§2)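 Vero cells infected at MOI 0.1 and given 1 h for viral adsorption, then treated with increasing compound concentrations. EC50 is the concentration reducing viral replication by 50% versus infected controls. Mean ± SD of three independent experiments.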

[4] = Ratio of RibavarinCC50 to compound CC50 for African green monkey Vero cells assessed as reduction in cell viability by MTT assay; assay type: cell-based; conditions: chlorocebus sabaeus
Chikungunya virus [5] = assay: Antiviral activity against Chikungunya virus infected in African green monkey Vero cells assessed as reduction in viral replication treated with compound at 1 hr post-viral infection; assay type: functional, organism-based; how it was run: as §2
[6] = Cytotoxicity against African green monkey Vero cells assessed as reduction in cell viability by MTT assay; assay type: cell-based; conditions: chlorocebus sabaeus
How it was run: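 Vero cell viability tested over 100–2000 µM. CC50 is the concentration reducing viability by 50% versus untreated controls. Mean ± SD of 3 independent experiments.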

Chikungunya virus [7] = assay: Antiviral activity against Chikungunya virus infected in African green monkey Vero cells assessed as reduction in viral RNA production; assay type: functional, organism-based
Chikungunya virus [8] = assay: Antiviral activity against Chikungunya virus infected in African green monkey Vero cells assessed as reduction in viral replication at 10 uM treated with compound at 16 hrs post infection by plaque formation assay; assay type: functional, organism-based
Chikungunya virus [9] = assay: Antiviral activity against Chikungunya virus infected in African green monkey Vero cells assessed as reduction in viral replication at 10 uM treated with compound up to 12 hrs post infection by plaque formation assay; assay type: functional, organism-based
Zika virus [10] = assay: Antiviral activity against Zika virus infected in African green monkey Vero cells assessed as reduction in viral RNA production; assay type: functional, organism-based
Zika virus [11] = assay: Antiviral activity against Zika virus infected in African green monkey Vero cells assessed as reduction in viral replication at 10 uM treated with compound at 12 hrs post infection by plaque formation assay; assay type: functional, organism-based
Zika virus [12] = assay: Antiviral activity against Zika virus infected in African green monkey Vero cells assessed as reduction in viral replication at 10 uM treated with compound up to 6 hrs post infection by plaque formation assay; assay type: functional, organism-based
Zika virus [13] = assay: Antiviral activity against Zika virus infected in African green monkey Vero cells assessed as reduction in viral replication at 10 uM treated with compound at 6 hrs post infection by plaque formation assay; assay type: functional, organism-based

| SMILES | selectivity ratio [1] | selectivity ratio [2] | EC50 (Zika virus [3]) [µM] | selectivity ratio [4] | EC50 (Chikungunya virus [5]) [µM] | CC50 [6] [µM] | Activity (Chikungunya virus [7]) | Activity (Chikungunya virus [8]) | Activity (Chikungunya virus [9]) | Activity (Zika virus [10]) | Activity (Zika virus [11]) | Activity (Zika virus [12]) | Activity (Zika virus [13]) |
| --- | --- | --- | --- | --- | --- | --- | --- | --- | --- | --- | --- | --- | --- |
| O=C(N/N=C/c1ccccc1O)c1c[nH]c2ccccc2c1=O | 661 | 176 | 0.76 | ≥ 2 | 2.85 | 502 |  |  |  |  |  |  |  |
| O=C(N/N=C/c1ccccc1O)c1c[nH]c2ccc(Br)cc2c1=O | 548 | 164 | 0.81 | ≥ 2 | 2.7 | 443 |  |  |  |  |  |  |  |
| O=C(N/N=C/c1ccccc1O)c1c[nH]c2ccc(F)cc2c1=O | 893 | 632 | 0.75 | ≥ 2 | 1.06 | 669 | Dose-dependent effect | inactive | Active |  |  |  |  |
| O=C(N/N=C/c1ccccc1O)c1c[nH]c2ccc(Cl)cc2c1=O | 1410 | 402 | 0.79 | ≥ 2 | 2.77 | 1110 |  |  |  | Dose-dependent effect | Active | Active |  |
| NC(=O)c1ncn([C@@H]2O[C@H](CO)[C@@H](O)[C@H]2O)n1 [RIBAVIRIN] | 75.2 | 122 | 3.95 |  | 2.42 | 297 |  |  | inactive |  |  |  | inactive |

From ChEMBL document CHEMBL4602650, “Quinolone-N-acylhydrazone hybrids as potent Zika and Chikungunya virus inhibitors” (Bioorg Med Chem Lett, 2020)
